Source: ChEMBL document CHEMBL4308838, “Subtle Modifications to the Indole-2-carboxamide Motif of the Negative Allosteric Modulator N-(( trans)-4-(2-(7-Cyano-3,4-dihydroisoquinolin-2(1 H)-yl)ethyl)cyclohexyl)-1 H-indole-2-carboxamide (SB269652) Yield Dramatic Changes in Pharmacological Activity at the Dopamine D2 Receptor” (J Med Chem, 2018)

Legend:
Type in all cases: cell-based
[1] = molecular target: D(2) dopamine receptor (Homo sapiens) (UniProt P14416); assay: Negative allosteric modulation of human D2LR expressed in Flp-In-CHO cells assessed as inhibition of dopamine-indued ERK1/2 phosphorylation by measuring effect on dopamine efficacy preincubated for 30 mins followed by dopamine addition and measured after 5 mins by AlphaScreen assay relative to control
Method in brief: (§1)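 pERK1/2 signalling through the long D2 isoform (D2LR) expressed in FlpIn CHO cells. Test ligands were measured against increasing dopamine concentrations. Curves were fitted with an operational model of allosterism (functional affinity KB, cooperativity α, efficacy modulation β, net αβ) and with a Gaddum-Schild model (KB, Schild slope). The better fit was chosen by F-test. Mean ± SEM of three experiments run in duplicate.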

[2] = molecular target: D(2) dopamine receptor (Homo sapiens) (UniProt P14416); assay: Negative allosteric modulation of human D2LR expressed in Flp-In-CHO cells assessed as inhibition of dopamine-indued ERK1/2 phosphorylation preincubated for 30 mins followed by dopamine addition and measured after 5 mins by AlphaScreen assay; method in brief: as §1
[3] = molecular target: D(2) dopamine receptor (Homo sapiens) (UniProt P14416); assay: Negative allosteric modulation of human D2LR expressed in Flp-In-CHO cells assessed as inhibition of dopamine-indued ERK1/2 phosphorylation by measuring co-operativity factor preincubated for 30 mins followed by dopamine addition and measured after 5 mins by AlphaScreen assay; method in brief: as §1
[4] = molecular target: D(2) dopamine receptor (Homo sapiens) (UniProt P14416); assay: Negative allosteric modulation of human D2LR expressed in Flp-In-CHO cells assessed as inhibition of dopamine-indued ERK1/2 phosphorylation by measuring co-operativity factor preincubated for 30 mins followed by dopamine addition and measured after 5 mins by AlphaScreen assay relative to control; method in brief: as §1
[5] = molecular target: D(2) dopamine receptor (Homo sapiens) (UniProt P14416); assay: Negative allosteric modulation of human D2LR expressed in Flp-In-CHO cells assessed as inhibition of dopamine-indued ERK1/2 phosphorylation by measuring effect on dopamine efficacy preincubated for 30 mins followed by dopamine addition and measured after 5 mins by AlphaScreen assay; method in brief: as §1
[6] = molecular target: D(2) dopamine receptor (Homo sapiens) (UniProt P14416); assay: Negative allosteric modulation of human D2LR expressed in Flp-In-CHO cells assessed as inhibition of dopamine-indued ERK1/2 phosphorylation preincubated for 30 mins followed by dopamine addition and measured after 5 mins by AlphaScreen assay relative to control; method in brief: as §1
[7] = molecular target: D(2) dopamine receptor (Homo sapiens) (UniProt P14416); assay: Negative allosteric modulation of human D2LR expressed in Flp-In-CHO cells assessed as inhibition of dopamine-indued ERK1/2 phosphorylation by measuring negative co-operativity factor preincubated for 30 mins followed by dopamine addition and measured after 5 mins by AlphaScreen assay; method in brief: as §1

D(2) dopamine receptor (Homo sapiens), sequence (P14416 whole entry, canonical isoform): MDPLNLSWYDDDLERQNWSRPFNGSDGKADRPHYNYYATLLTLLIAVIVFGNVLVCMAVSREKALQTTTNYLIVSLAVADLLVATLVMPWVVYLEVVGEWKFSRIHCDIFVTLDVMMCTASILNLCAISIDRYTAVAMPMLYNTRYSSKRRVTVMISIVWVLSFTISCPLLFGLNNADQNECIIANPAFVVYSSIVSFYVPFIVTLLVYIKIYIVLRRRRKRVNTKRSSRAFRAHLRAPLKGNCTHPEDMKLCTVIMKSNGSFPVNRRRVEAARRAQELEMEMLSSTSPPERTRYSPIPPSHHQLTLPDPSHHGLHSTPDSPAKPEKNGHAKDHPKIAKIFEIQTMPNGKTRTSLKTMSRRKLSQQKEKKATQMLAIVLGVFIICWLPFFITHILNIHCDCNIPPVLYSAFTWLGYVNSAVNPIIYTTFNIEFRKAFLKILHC

| Structure (SMILES) | fold change (FC) [1] | Kb [2] | pKb [2] | Activity [3] | log(activity) [3] | fold change (FC) [4] | Activity [5] | log(activity) [5] | fold change (FC) [6] | Activity [7] | log(activity) [7] |
| --- | --- | --- | --- | --- | --- | --- | --- | --- | --- | --- | --- |
| N#Cc1ccc2c(c1)CN(CC[C@H]1CC[C@H](NC(=O)c3c[nH]c4cccnc34)CC1)CC2 | 6 | 0.148 nM | 9.83 | 0.048 | -1.32 | 21 | 0.16 | -0.8 |  |  |  |
| N#Cc1ccc2c(c1)CN(CC[C@H]1CC[C@H](NC(=O)c3c[nH]c4ncccc34)CC1)CC2 |  | 34 nM | 7.47 |  |  |  |  |  | 32 | 0.032 | -1.5 |
| COc1cccc2cc(C(=O)N[C@H]3CC[C@H](CCN4CCc5ccc(C#N)cc5C4)CC3)[nH]c12 |  | 51 nM | 7.29 |  |  |  |  |  |  |  |  |
| N#Cc1ccc2c(c1)CN(CC[C@H]1CC[C@H](NC(=O)c3cc4ccc(F)cc4[nH]3)CC1)CC2 |  | 219 nM | 6.66 |  |  |  |  |  | 15 | 0.065 | -1.19 |
| N#Cc1ccc2c(c1)CN(CC[C@H]1CC[C@H](NC(=O)c3c[nH]c4ccccc34)CC1)CC2 |  | 63 nM | 7.2 |  |  |  |  |  |  |  |  |
| N#Cc1ccc2c(c1)CN(CC[C@H]1CC[C@H](NC(=O)c3cnn4ccccc34)CC1)CC2 |  | 40 nM | 7.39 |  |  |  |  |  |  |  |  |
| N#Cc1ccc2c(c1)CN(CC[C@H]1CC[C@H](NC(=O)c3cc4c(F)cccc4[nH]3)CC1)CC2 |  | 47 nM | 7.33 |  |  |  |  |  | 32 | 0.032 | -1.5 |
| N#Cc1ccc2c(c1)CN(CC[C@H]1CC[C@H](NC(=O)c3c[nH]c4ccncc34)CC1)CC2 |  | 3.5 nM | 8.46 |  |  |  |  |  |  |  |  |
| N#Cc1ccc2c(c1)CN(CC[C@H]1CC[C@H](NC(=O)c3c[nH]c4cnccc34)CC1)CC2 |  | 10 nM | 8 |  |  |  |  |  | 275 | 0.0036 | -2.44 |
| N#Cc1ccc2c(c1)CN(CC[C@H]1CC[C@H](NC(=O)c3cc4cccc(F)c4[nH]3)CC1)CC2 |  | 4.5 nM | 8.35 |  |  |  |  |  | 62 | 0.016 | -1.79 |
| N#Cc1ccc2c(c1)CN(CC[C@H]1CC[C@H](NC(=O)c3cc4sccc4[nH]3)CC1)CC2 |  | 87 nM | 7.06 |  |  |  |  |  |  |  |  |
| N#Cc1ccc2c(c1)CN(CC[C@H]1CC[C@H](NC(=O)c3cc4cc(F)ccc4[nH]3)CC1)CC2 |  | 6.8 nM | 8.17 |  |  |  |  |  | 63 | 0.016 | -1.8 |
| N#Cc1ccc2c(c1)CN(CC[C@H]1CC[C@H](NC(=O)c3cc4ccncc4[nH]3)CC1)CC2 |  | 2.7 nM | 8.57 |  |  |  |  |  | 1800 | 0.00055 | -3.26 |
| COc1ccc2[nH]c(C(=O)N[C@H]3CC[C@H](CCN4CCc5ccc(C#N)cc5C4)CC3)cc2c1 |  | 2 nM | 8.7 |  |  |  |  |  |  |  |  |
| N#Cc1ccc2c(c1)CN(CC[C@H]1CC[C@H](NC(=O)c3cnc4ccccn34)CC1)CC2 |  | 24 nM | 7.62 |  |  |  |  |  | 210 | 0.0048 | -2.31 |
| N#Cc1ccc2c(c1)CN(CC[C@H]1CC[C@H](NC(=O)c3cc4cccnc4[nH]3)CC1)CC2 |  |  | 7.63 |  |  |  |  |  | 26 | 0.038 | -1.42 |
| COc1cccc2[nH]c(C(=O)N[C@H]3CC[C@H](CCN4CCc5ccc(C#N)cc5C4)CC3)cc12 |  | 617 nM | 6.21 |  |  |  |  |  | 3 | 0.3 | -0.52 |
| COc1ccc2cc(C(=O)N[C@H]3CC[C@H](CCN4CCc5ccc(C#N)cc5C4)CC3)[nH]c2c1 |  | 25 nM | 7.6 |  |  |  |  |  |  |  |  |
| N#Cc1ccc2c(c1)CN(CC[C@H]1CC[C@H](NC(=O)c3cc4ccccn4n3)CC1)CC2 |  | 165 nM | 6.78 |  |  |  |  |  | 33 | 0.03 | -1.52 |
